Active and inactive are the calls of the source. The calls are words filed in the database; no cut-off is given here.
What was measured:
[1] = target: T1, Adenosine receptor A3 (Homo sapiens) (UniProt P0DMS8); experiment: Displacement of [125I]AB-MECA from recombinant human A3 receptor at 10 uM after 120 mins by scintillation counting method relative to control
T1 sequence (whole entry): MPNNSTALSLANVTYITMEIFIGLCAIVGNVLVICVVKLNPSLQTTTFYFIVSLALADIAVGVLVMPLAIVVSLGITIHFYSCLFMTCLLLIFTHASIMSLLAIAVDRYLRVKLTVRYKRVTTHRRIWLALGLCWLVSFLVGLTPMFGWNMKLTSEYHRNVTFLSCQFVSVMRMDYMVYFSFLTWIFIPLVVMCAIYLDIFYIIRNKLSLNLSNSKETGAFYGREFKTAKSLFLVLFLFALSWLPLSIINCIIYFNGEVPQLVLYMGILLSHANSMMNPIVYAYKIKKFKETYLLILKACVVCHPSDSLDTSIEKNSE

[2] = system: P-gp; experiment: Efflux ratio of permeability in MDCK cells harboring P-gp; assay type: ADME, cell-based, Canis lupus familiaris; settings: dog, MDCK-MDR1
[3] = Clearance in rat administered as iv cassette dose; assay type: ADME, organism-based; settings: in vivo
Summary of the method: (§1)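 IV cassette in male Sprague-Dawley rats (~300 g, n = 1 per experiment), cannulated in carotid artery and jugular vein and acclimated about one week. Plasma clearance, Vss, t1/2 and MRT were derived.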

[4] = target: Metabotropic glutamate receptor 8 (Rattus norvegicus) (UniProt P70579); experiment: Allosteric modulation of rat mGlu8 receptor expressed in HEK cells co-expressing GIRK1/2 assessed as change in glutamate-induced thallium flux preincubated for 2.5 mins followed by glutamate addition by FluoZin-2-AM dye based fluorescence assay; assay type: cell-based
Sequence of Metabotropic glutamate receptor 8 (Rattus norvegicus) (P70579 whole entry): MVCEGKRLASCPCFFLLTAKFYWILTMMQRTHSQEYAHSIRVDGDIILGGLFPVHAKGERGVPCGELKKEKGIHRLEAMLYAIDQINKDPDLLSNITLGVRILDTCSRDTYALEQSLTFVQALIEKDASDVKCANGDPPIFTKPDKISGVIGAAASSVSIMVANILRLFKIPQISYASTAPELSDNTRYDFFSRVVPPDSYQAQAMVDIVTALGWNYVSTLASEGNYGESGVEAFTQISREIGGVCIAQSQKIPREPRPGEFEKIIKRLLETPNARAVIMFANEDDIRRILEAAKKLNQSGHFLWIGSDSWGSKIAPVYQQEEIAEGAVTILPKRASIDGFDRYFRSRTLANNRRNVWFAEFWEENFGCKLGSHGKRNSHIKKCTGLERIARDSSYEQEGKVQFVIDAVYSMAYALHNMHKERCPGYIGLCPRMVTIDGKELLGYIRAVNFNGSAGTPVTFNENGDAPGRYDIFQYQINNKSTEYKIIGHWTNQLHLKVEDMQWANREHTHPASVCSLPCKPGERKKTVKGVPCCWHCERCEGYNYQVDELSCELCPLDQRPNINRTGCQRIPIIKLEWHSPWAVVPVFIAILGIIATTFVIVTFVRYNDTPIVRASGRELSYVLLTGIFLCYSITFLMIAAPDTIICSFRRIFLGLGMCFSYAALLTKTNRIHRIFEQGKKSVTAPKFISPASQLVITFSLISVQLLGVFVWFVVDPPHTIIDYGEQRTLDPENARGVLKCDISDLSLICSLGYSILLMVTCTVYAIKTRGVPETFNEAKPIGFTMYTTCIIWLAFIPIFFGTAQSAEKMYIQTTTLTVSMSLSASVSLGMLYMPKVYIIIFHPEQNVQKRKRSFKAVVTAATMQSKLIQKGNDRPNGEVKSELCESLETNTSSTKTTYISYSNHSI
Summary of the method: (§2)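 HEK cells expressing GIRK1/2 plus rat mGlu2, mGlu3, mGlu7 or mGlu8, plated at 15,000 cells/well. Thallium flux was read with a double addition: 10 μM compound, then 2.5 min later a full agonist concentration-response. The agonist was glutamate, or L-AP4 for mGlu7. A left shift of more than 2-fold counted as potentiation. A right shift of more than 2-fold, or a ≥75% drop in maximum response, counted as antagonism.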

[5] = system: Rattus norvegicus; experiment: Reversal of haloperidol-induced catalepsy in Sprague-Dawley rat assessed as decrease in latency to remove forepaws from bar at 10 mg/kg, po administered 30 mins prior to test; assay type: functional, organism-based
Summary of the method: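 Male Sprague-Dawley rats were randomized and given haloperidol 0.75 mg/kg i.p., then 60 min in home cage. Vehicle or compound (10 mg/kg) was given orally 30 min before catalepsy testing, N = 11–12 rats/group. Data analyzed by one-way ANOVA with Dunnett's test versus vehicle + haloperidol.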

[6] = target: Metabotropic glutamate receptor 5 (Rattus norvegicus) (UniProt P31424); experiment: Allosteric modulation of rat mGlu5 receptor assessed as change in glutamate-induced calcium mobilization at 10 uM preincubated for 2.5 mins followed by glutamate addition by Fluo-4-AM dye based fluorescence assay; assay type: functional
Sequence of Metabotropic glutamate receptor 5 (Rattus norvegicus) (P31424 21-1203 limits assumed): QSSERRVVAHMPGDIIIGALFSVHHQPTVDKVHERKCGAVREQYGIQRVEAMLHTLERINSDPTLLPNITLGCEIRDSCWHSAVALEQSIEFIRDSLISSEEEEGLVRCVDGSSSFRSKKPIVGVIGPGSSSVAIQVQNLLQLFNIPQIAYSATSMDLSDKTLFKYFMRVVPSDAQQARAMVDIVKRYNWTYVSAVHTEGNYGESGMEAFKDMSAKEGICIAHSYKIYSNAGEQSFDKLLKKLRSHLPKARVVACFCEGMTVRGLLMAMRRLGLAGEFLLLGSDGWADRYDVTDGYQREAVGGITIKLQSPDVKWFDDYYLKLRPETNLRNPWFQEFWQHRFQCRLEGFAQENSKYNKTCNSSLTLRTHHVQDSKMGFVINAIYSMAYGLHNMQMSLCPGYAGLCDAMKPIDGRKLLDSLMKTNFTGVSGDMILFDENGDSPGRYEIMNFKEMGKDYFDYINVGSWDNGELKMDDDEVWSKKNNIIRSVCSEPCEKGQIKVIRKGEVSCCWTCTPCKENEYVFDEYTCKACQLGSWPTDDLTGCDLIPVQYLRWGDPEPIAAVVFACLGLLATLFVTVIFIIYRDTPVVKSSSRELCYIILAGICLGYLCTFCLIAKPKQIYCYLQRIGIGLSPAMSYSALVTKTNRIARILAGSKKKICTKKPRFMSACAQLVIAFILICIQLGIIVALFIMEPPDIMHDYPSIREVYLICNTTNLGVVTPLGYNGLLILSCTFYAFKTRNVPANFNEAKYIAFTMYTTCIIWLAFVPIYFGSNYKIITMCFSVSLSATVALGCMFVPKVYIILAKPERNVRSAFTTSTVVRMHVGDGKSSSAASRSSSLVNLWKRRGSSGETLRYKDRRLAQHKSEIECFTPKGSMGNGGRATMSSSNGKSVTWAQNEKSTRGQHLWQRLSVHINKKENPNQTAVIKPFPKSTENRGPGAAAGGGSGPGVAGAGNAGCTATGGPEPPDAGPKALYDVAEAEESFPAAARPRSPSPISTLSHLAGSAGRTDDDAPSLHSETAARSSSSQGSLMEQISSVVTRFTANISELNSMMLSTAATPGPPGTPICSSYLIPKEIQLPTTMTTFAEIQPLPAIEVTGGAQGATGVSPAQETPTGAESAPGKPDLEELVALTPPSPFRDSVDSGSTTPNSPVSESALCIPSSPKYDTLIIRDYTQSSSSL
Summary of the method: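 Human mGlu1 and rat mGlu5 tested by calcium mobilization with a double addition. 10 μM compound was added, then 2.5 min later a full glutamate concentration range. A left shift of more than 2-fold was scored as potentiation. A right shift of more than 2-fold, or a depression of the maximum response by at least 75%, was scored as antagonism.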

[7] = target: Cytochrome P450 2C9 (Homo sapiens, UniProt P11712); experiment: Inhibition of CYP2C9 in human liver microsomes using diclofenac as substrate preincubated for 15 mins followed by substrate addition and measured after 8 mins by LC-MS/MS analysis; assay type: ADME
[8] = target: Metabotropic glutamate receptor 2 (Rattus norvegicus) (UniProt P31421); experiment: Allosteric modulation of rat mGlu2 receptor expressed in HEK cells co-expressing GIRK1/2 assessed as change in glutamate-induced thallium flux preincubated for 2.5 mins followed by glutamate addition by FluoZin-2-AM dye based fluorescence assay; assay type: cell-based; summary of the method: as §2
Sequence of Metabotropic glutamate receptor 2 (Rattus norvegicus) (P31421 19-872 limits assumed): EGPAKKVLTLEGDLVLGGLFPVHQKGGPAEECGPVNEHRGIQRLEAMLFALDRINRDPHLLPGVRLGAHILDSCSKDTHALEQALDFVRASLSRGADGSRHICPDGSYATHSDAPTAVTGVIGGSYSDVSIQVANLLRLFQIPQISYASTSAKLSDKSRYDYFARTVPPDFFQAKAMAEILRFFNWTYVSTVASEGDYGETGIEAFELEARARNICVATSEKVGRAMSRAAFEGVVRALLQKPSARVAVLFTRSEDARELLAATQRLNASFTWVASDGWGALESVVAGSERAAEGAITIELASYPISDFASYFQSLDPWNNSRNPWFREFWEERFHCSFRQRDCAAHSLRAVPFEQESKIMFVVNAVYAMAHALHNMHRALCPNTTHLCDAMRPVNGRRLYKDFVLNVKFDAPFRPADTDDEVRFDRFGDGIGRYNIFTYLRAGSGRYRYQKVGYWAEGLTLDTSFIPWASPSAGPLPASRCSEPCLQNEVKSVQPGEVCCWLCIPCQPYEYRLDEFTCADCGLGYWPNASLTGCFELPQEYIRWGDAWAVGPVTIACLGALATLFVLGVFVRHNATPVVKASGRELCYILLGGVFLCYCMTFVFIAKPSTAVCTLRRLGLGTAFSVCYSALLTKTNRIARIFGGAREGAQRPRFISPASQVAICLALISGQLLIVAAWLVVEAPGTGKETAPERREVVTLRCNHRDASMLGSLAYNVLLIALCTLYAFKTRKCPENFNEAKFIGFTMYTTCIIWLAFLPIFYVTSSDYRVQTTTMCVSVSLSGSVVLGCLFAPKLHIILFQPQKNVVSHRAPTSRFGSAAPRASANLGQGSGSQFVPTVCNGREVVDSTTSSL

[9] = Volume of distribution at steady state in rat administered as iv cassette dose; assay type: ADME, organism-based; settings: in vivo, read-out: Vdss; summary of the method: as §1
[10] = Plasma concentration in rat administered as iv cassette dose; assay type: ADME, organism-based; settings: in vivo
Summary of the method: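 Cassette dosing in male Sprague-Dawley rats (~300 g, n = 1 per experiment), with carotid artery and jugular vein catheters. Animals acclimated about one week with food and water ad libitum. Plasma (ng/mL) and brain (ng/g) levels were measured and Kp calculated.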

[11] = Brain to plasma partition coefficient, Kp of the compound in Sprague-Dawley rat model of haloperidol-induced catalepsy at 10 mg/kg, po; assay type: ADME, organism-based; settings: brain and plasma
Summary of the method: (§3)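 Male Sprague-Dawley rats given haloperidol 0.75 mg/kg i.p., then returned to cages for 60 min. Compound 10 mg/kg was dosed orally 30 min before catalepsy testing. Plasma, brain and CSF were then assayed, and free levels reported.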

[12] = target: Cytochrome P450 3A4 (Homo sapiens, UniProt P08684); experiment: Inhibition of CYP3A4 in human liver microsomes using midazolam as substrate preincubated for 15 mins followed by substrate addition and measured after 8 mins by LC-MS/MS analysis; assay type: ADME
[13] = Intrinsic clearance in human liver microsomes at 1 uM preincubated for 5 mins followed by NADPH addition measured up to 45 mins by LC-MS/MS analysis; assay type: ADME, Microsome; settings: read-out: CLH
Summary of the method: (§4)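 Intrinsic and predicted hepatic clearance derived from liver microsome incubations.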

[14] = system: P-gp; experiment: Permeability from basolateral to apical side in MDCK cells harboring P-gp; assay type: ADME, cell-based, Canis lupus familiaris; settings: dog, MDCK-MDR1; read-out: permeability
[15] = MRT in rat administered as iv cassette dose; assay type: ADME, organism-based; settings: in vivo; summary of the method: as §1
[16] = Intrinsic clearance in rat liver microsomes at 1 uM preincubated for 5 mins followed by NADPH addition measured up to 45 mins by LC-MS/MS analysis; assay type: ADME, Microsome; settings: read-out: CLH; summary of the method: as §4
[17] = target: Metabotropic glutamate receptor 7 (Rattus norvegicus) (UniProt P35400); experiment: Allosteric modulation of rat mGlu7 receptor expressed in HEK cells co-expressing GIRK1/2 assessed as change in glutamate-induced thallium flux preincubated for 2.5 mins followed by glutamate addition by FluoZin-2-AM dye based fluorescence assay; assay type: cell-based
Sequence of Metabotropic glutamate receptor 7 (Rattus norvegicus) (P35400 whole entry): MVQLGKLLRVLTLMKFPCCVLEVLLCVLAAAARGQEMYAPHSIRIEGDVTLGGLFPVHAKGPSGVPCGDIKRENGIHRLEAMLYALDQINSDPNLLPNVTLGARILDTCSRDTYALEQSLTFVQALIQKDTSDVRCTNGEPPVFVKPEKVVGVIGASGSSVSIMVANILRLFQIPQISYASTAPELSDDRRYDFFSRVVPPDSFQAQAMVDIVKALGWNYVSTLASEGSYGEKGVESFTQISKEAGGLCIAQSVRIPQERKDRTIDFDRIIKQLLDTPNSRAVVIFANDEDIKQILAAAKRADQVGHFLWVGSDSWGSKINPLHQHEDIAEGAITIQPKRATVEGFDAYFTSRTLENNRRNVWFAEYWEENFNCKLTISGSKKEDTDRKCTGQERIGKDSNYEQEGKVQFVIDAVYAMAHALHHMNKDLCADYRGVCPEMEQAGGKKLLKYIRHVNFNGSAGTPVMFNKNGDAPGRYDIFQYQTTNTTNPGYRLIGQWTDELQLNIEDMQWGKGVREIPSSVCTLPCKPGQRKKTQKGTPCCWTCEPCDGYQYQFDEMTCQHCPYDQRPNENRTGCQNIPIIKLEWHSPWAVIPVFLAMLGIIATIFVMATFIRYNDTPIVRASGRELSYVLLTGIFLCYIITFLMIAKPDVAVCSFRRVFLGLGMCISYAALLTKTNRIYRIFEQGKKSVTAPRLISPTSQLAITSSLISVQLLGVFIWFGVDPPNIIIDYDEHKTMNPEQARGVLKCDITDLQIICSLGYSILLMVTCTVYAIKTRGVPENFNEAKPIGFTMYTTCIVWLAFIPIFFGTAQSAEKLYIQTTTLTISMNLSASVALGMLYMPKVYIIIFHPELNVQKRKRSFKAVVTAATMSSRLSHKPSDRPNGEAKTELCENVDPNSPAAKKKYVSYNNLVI

[18] = Plasma concentration in Sprague-Dawley rat model of haloperidol-induced catalepsy at 10 mg/kg, po; assay type: ADME, organism-based; settings: in vivo; summary of the method: as §3
[19] = target: Metabotropic glutamate receptor 4 (Homo sapiens, UniProt Q14833); experiment: Positive allosteric modulation of human mGlu4 receptor expressed in CHO cells co-expressing Gqi5 assessed as increase in glutamate-induced calcium mobilization preincubated for 142 secs followed by EC20 glutamate addition and measured after 147 secs by Fluo-4-AM dye based fluorescence assay relative to control; assay type: functional, cell-based
Sequence of Metabotropic glutamate receptor 4 (Q14833 whole entry): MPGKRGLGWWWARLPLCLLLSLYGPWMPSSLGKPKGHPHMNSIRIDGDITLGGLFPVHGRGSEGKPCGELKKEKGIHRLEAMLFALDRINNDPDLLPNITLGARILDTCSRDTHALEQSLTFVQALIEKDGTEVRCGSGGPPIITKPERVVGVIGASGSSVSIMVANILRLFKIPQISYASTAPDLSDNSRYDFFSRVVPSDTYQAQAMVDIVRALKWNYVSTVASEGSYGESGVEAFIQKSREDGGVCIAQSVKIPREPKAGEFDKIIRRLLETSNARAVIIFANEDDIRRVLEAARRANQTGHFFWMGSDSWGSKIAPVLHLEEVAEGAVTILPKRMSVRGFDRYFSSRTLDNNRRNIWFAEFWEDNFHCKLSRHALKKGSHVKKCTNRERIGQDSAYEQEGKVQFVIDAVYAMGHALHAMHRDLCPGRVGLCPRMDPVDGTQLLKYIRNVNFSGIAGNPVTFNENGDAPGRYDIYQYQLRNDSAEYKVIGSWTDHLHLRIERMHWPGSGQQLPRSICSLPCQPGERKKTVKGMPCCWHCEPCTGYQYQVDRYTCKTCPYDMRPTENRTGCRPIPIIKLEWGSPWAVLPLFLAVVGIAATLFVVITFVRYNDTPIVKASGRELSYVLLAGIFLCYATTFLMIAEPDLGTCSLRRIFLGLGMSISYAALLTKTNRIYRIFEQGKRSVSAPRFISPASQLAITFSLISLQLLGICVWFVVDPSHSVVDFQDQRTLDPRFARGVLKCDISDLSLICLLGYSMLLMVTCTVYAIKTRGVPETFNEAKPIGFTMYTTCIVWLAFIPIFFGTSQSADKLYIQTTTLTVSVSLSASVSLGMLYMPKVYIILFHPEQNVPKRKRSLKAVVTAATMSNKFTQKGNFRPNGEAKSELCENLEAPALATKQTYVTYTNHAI
Summary of the method: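 CHO cells expressing human mGlu4 and Gqi5, plated at 30,000 cells/well and grown overnight at 37 °C, 5% CO2. Cells were loaded with 1 μM Fluo-4 AM for 45 min at 37 °C in HBSS/20 mM HEPES/2.5 mM probenecid. Compounds were run as 10-point, 1:3 dilution series. After 142 s, EC20 glutamate was added; 147 s later, EC80 glutamate. Fluorescence was normalized to the maximal glutamate response. EC50 and %Glu Max were fitted by four-parameter logistic, with maximum normalized to PHCCC.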

[20] = Fraction unbound in human plasma after 4 hrs by equilibrium dialysis method; assay type: ADME, cell-free
[21] = Half life in rat administered as iv cassette dose; assay type: ADME, organism-based; settings: in vivo; summary of the method: as §1

- inhibition [1]: 76%
- efflux ratio [2]: 1.9
- clearance [3]: 3.1 mL/min/kg
- Activity [4]: inactive
- Activity [6]: inactive
- IC50 [7]: > 30 µM
- Activity [8]: inactive
- Vd [9]: 1.6 L/kg
- Cp [10]: 284 ng/mL
- IC50 [12]: > 30 µM
- CLint scaled at 1 µM [13]: 19 mL/min/kg
- Papp B→A [14]: 5.4 ×10⁻⁶ cm/s
- MRT [15]: 8.5 h
- CLint scaled at 1 µM [16]: 34.2 mL/min/kg
- Activity [17]: inactive
- %max [19]: 50.5%
- fraction unbound at 4 h [20]: 0.024
- half-life [21]: 7.42 h
Compound: O=C(NC1CC(F)(F)C1)c1nsc2cc(Nc3n[nH]c4cccnc34)ccc12
- Activity [5]: Active
- Kp [11]: 0.23
- concentration [18]: 1120 nM

Source: ChEMBL document CHEMBL4308847, “Discovery, Structure-Activity Relationship, and Biological Characterization of a Novel Series of 6-((1 H-Pyrazolo[4,3- b]pyridin-3-yl)amino)-benzo[ d]isothiazole-3-carboxamides as Positive Allosteric Modulators of the Metabotropic Glutamate Receptor 4 (mGlu4)” (J Med Chem, 2018)
